A selection: hits, their analogues and other compounds. The true share with any hit is near 2.4%.
SF1 activator = activators of human SF-1, primary screen, cell-based, CHO-K1, Gal4-SF-1 LBD, luciferase luminescence; Steroidogenic factor 1 (Homo sapiens), Q13285; CHO-K1 Gal4-SF-1 LBD luciferase reporter; % increase over DMSO SF-1-specific signal; 1.9% of 65,000 active; activation, % at 10 µM;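 active means activation above the mean activation of all tested compounds plus 3 SD, cut at about 50% in these data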
Target sequence (Q13285 whole entry, looked up, the tested form may be a part): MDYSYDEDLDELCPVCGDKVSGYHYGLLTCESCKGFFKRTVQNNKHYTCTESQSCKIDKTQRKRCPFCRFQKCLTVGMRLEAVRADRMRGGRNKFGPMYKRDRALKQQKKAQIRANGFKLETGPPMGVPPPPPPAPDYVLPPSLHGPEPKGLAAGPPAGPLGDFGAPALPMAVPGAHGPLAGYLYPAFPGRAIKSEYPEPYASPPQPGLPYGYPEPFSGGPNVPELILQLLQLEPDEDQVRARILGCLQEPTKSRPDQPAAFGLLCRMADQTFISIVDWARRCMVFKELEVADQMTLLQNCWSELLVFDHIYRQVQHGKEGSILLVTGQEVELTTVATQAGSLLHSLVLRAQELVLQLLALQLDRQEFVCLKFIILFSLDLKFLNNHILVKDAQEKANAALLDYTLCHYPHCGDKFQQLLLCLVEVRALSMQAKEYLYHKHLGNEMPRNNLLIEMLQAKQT
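material = CHO-K1 cells with Gal4–hSF-1 LBD chimera plus Gal4-driven luciferase | compound = 10 µM single point, 1% DMSO | incubation = 20 h compound exposure at 37 °C after 1 h cell settling | measured by = SteadyLite luciferase luminescence | evaluation = percent activation relative to DMSO median and mock-transfected background | control set = DMSO negative control and −SF1 background wells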
MMP-13 inhibitor = human MMP13 inhibitors, primary screen, biochemical, FRET peptide cleavage | Collagenase 3 (Homo sapiens), P45452 | 0.07% of 65,000 active | inhibition, % at 4 µM | MMP-13 fTHP FRET cleavage, Mca fluorescence | AID 570, 2006;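 active means inhibition above the mean of compound-free control plate wells plus 3 SD, cut at about 14% in these data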;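 further: 0% = DMSO wells and 100% = wells with reference MMP-13 inhibitor after basal subtraction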
RORa activator = activators of orphan receptor RORA, primary screen, cell-based, luminescence; Nuclear receptor ROR-alpha (Homo sapiens), P35398; CHO-K1 Gal4-RORA LBD luciferase reporter; percent increase over mock-subtracted basal signal; activation, % at 10 µM; 1.5% of 65,000 active; AID 560, 2006;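 active means activation above the mean of all tested compounds plus 3 SD, cut at about 49% in these data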;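 further: 0% = DMSO-treated RORA cells and 100% = added signal equal to DMSO minus mock-transfected cells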
E coli RNAP = E. coli RNAP inhibitors, biochemical; DNA-directed RNA polymerase subunit beta (Escherichia coli (strain K12)), P0A8V2; inhibition, %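 (tested at 10 µM)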; AID 559, 2006; E. coli RNA polymerase, fluorescence transcription assay; 0.2% of 62,000 active; in the data active means inhibition above about 20%;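 further: 0% = enzyme without compound and 100% = no enzyme blank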
HePTP inh = inhibitors of human HePTP phosphatase, primary screen, biochemical, absorbance, leukemia target | 0.64% of 110,000 active | AID 521, 2006 | recombinant HePTP phosphatase activity, OD absorbance | Tyrosine-protein phosphatase non-receptor type 7 (Homo sapiens), P35236 | inhibition, % at 20 µM; in the data active means inhibition above about 50%;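 further: plate controls were vehicle for no effect and reference inhibitor for full effect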
AP complement = alternative complement pathway inhibitors, primary screen, biochemical, ELISA, human serum, orthogonally pooled compounds; LPS-coated ELISA, C3 deposition; tested in compound mixtures; inhibition, % at 5 µM; 0.08% of 62,000 active; AID 1235, 2008;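 active means inhibition above 30% in each of the two pooled mixtures holding the compound, so the lower value exceeds 30%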;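 further: 0% = serum in Mg-EGTA without compound and 100% = EDTA serum blank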
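Test system: human serum alternative complement pathway, C3 deposition on LPS-coated wells; also added: Plate-bound LPS; doses: 5 µM per compound in ten-compound mixtures; schedule: 1 h at 37 °C; detection: Anti-C3 ELISA, OD 450 nm; evaluation: percent inhibition of C3 deposition onto LPS; repeats: two pool placements per compound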
Starred values were filed as active, the others as inactive.

CC(=O)Nc1ccc(NS(=O)(=O)c2ccc(C(C)(C)C)cc2)cc1 was read as HePTP inh 96.0*.
For O=C(CNC(=O)c1ccccc1)c1ccc(Br)cc1 the results were HePTP inh -1.8.
Screening CN1CCN(C(=O)c2ccccc2NC(=O)c2ccc(Cl)cc2Cl)CC1 returned HePTP inh -13.1.
COc1cc2ccccc2cc1C(=O)Nc1ccc(OC(F)(F)F)cc1 was read as HePTP inh 1.6.
For COc1ccccc1NC(=O)CSc1nnc(-c2ccc(C)cc2)o1 the results were SF1 activator 56.6*, MMP-13 inhibitor -5.4, RORa activator 40.8, E coli RNAP 2.8, HePTP inh 5.5 and AP complement 0.5.
Screening NC(=O)c1ccc(NC(=S)Nc2ccc(F)cc2)cc1 returned HePTP inh 9.8.
Screening c1ccc(CSc2nnc(-c3cccs3)o2)cc1 returned SF1 activator 52.1*, MMP-13 inhibitor 1.5, RORa activator 49.9*, E coli RNAP 7.8, HePTP inh 6.9 and AP complement 10.4.
COc1cc([N+](=O)[O-])cc(/C=N/NC(=O)COc2c(Br)cc(Br)cc2Br)c1O was read as HePTP inh 78.7*.
Screening COc1ccc(NC(=O)Nc2cccc(OC)c2)cc1 returned SF1 activator 35.1, MMP-13 inhibitor -2.8, RORa activator 67.7*, E coli RNAP 10.1, HePTP inh -5.2 and AP complement -4.7.
COc1ccc2sc(NC(C)=O)nc2c1 was read as SF1 activator 49.5*, MMP-13 inhibitor 1.6, RORa activator 56.3*, E coli RNAP 13.4, HePTP inh 4.6 and AP complement 2.8.
Screening CCCOC(=O)c1c(-c2ccc(OC)c(OC)c2)csc1N returned HePTP inh 104.0*.
`COc1ccc(OCCSc2ncccn2)cc1` gave SF1 activator 55.7*, MMP-13 inhibitor 1.3, RORa activator 14.2, E coli RNAP 1.7, HePTP inh 6.5 and AP complement 3.8.
`Cc1ccc(-c2ccc(/C=C3/SC(=S)NC3=O)o2)cc1Cl` gave HePTP inh 8.2.
`CN1CCc2c(sc3c2C(=O)NC(c2cccc(OC(=O)c4cccs4)c2)N3)C1` (configuration not stated) gave SF1 activator 57.9*, MMP-13 inhibitor -9.1, RORa activator 62.3*, E coli RNAP 1.1, HePTP inh 7.8 and AP complement 14.7.
Nc1c(Cl)cc(-c2nc3ccccc3o2)cc1Cl was read as HePTP inh -11.0.
`CSc1ccc(/C=N/NC(=O)c2c[nH]c3ccccc23)cc1` gave HePTP inh 6.8.
For CCOc1ccc(/C=N/Nc2nnc(-c3ccccc3)c(-c3ccccc3)n2)c(O)c1 the results were HePTP inh 7.3.
O=C(c1ccc2nc(N3CCOCC3)sc2c1)N1CCCC1 was read as SF1 activator 0.5, MMP-13 inhibitor -5.4, RORa activator 13.8, E coli RNAP 14.2, HePTP inh 11.8 and AP complement 8.7.
Screening CC1(C)CNC(=O)c2sc(N3CCCCC3)nc2C1 returned SF1 activator 30.5, MMP-13 inhibitor 6.9, RORa activator 51.0*, E coli RNAP 5.2, HePTP inh -2.8 and AP complement -21.8.
For CCOc1ccccc1C1CC(=O)NC(SC)=C1C#N (configuration not stated) the results were HePTP inh 3.2.
COc1ccc2sc(NC(=O)CC(C)C)nc2c1 was read as SF1 activator 65.5*, MMP-13 inhibitor -3.1, RORa activator 23.1, E coli RNAP 5.8, HePTP inh 3.3 and AP complement 5.9.
For Cc1c(C(=O)OC2CCCC2)[nH]c2c1C(=O)CC(c1ccco1)C2 (configuration not stated) the results were SF1 activator -43.7, MMP-13 inhibitor -4.3, RORa activator -40.8, E coli RNAP -3.4, HePTP inh 14.6 and AP complement 17.1.
COC(=O)c1cc(C(=O)Nc2ccc(Br)c(C)c2)cc([N+](=O)[O-])c1 was read as HePTP inh -10.7.
`CS(=O)(=O)c1ccc2nc(NC(=O)c3ccccc3Cl)sc2c1` gave HePTP inh 0.2.
For O=C(O)C1C2CCC(O2)C1C(=O)Nc1ccc2c(c1)OCO2 (configuration not stated) the results were HePTP inh -11.2.
O=C(Nc1ccc(NC(=O)c2ccco2)nc1)c1ccccn1 was read as SF1 activator 51.5*, MMP-13 inhibitor 5.0, RORa activator 26.9, E coli RNAP 8.9, HePTP inh -4.8 and AP complement 3.0.
O=C(Nc1ccc2c(c1)OCO2)c1cncc(Br)c1 was read as SF1 activator 53.1*, MMP-13 inhibitor 2.9, RORa activator 14.4, E coli RNAP 5.5, HePTP inh 10.2 and AP complement 2.5.
`COc1cc2ccccc2cc1C(=O)Nc1cccnc1` gave SF1 activator 49.5*, MMP-13 inhibitor 0.7, RORa activator 76.7*, HePTP inh 2.0 and AP complement 3.4.
CCN(CCCNC(=O)c1cn(CC)c2ccc(S(=O)(=O)N(C)C)cc2c1=O)c1cccc(C)c1 was read as SF1 activator 9.7, MMP-13 inhibitor 1.4, RORa activator 62.5*, E coli RNAP 4.2, HePTP inh -0.3 and AP complement 7.4.
CC(C)NC(=O)NC(=O)COc1ncnc2sccc12 was read as SF1 activator -3.9, MMP-13 inhibitor 2.8, RORa activator 10.4, E coli RNAP 9.7, HePTP inh 3.1 and AP complement 3.9.
For COc1ccc(-c2nnc(N)s2)cc1 the results were SF1 activator 7.4, MMP-13 inhibitor -0.1, RORa activator 50.0*, E coli RNAP 2.7, HePTP inh 2.3 and AP complement -0.9.
`O=C(Cc1ccccc1)NC(NC(=O)Cc1ccccc1)c1cccc([N+](=O)[O-])c1` gave HePTP inh 3.0.
Screening O=C1/C(=C/c2ccc(Br)o2)SC(=S)N1Cc1ccccc1 returned HePTP inh 56.0*.
